The text below walks through data of ChEMBL document CHEMBL6127097, “Structure-Guided Discovery of cis-Hexahydro-pyrido-oxazinones as Reversible, Drug-like Monoacylglycerol Lipase Inhibitors” (J Med Chem, 2024).

A short description of data set [1]: Octanol-water partition coefficient, logD of the compound at pH 7.4 incubated for 1.5 hrs by shake flask based LC-UV/MS analysis. Particulars: pH 7.4. It counts as physicochemical. In short, it runs like this: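 CAMDIS shake-flask variant. 10 mM DMSO stock is diluted into 25 mM phosphate pH 7.4 over a 1-octanol-impregnated PVDF membrane and shaken 1.5 h at 21 °C, at two octanol/buffer ratios, in triplicate. Remaining aqueous concentration is read by LC/MS; logD comes from the difference with and without octanol.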

Data set [2] is described as follows: Aqueous solubility of compound in phosphate buffer at pH 6.5 by HPLC or MS/MS analysis. The class given is physicochemical. As to conditions: phosphate buffer, read-out: solubility. Summed up:
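Lyophilization solubility assay (LYSA) starting from a 10 mM DMSO stock. DMSO was removed by centrifugal vacuum evaporation, then 0.05 M phosphate buffer pH 6.5 was added and samples sonicated. Filtrates were analysed by MS/MS and/or HPLC against a 4- to 7-point calibration curve.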

Another data set has as its target T1, Monoglyceride lipase (Homo sapiens, UniProt Q99685).
T1 sequence (Q99685 whole entry): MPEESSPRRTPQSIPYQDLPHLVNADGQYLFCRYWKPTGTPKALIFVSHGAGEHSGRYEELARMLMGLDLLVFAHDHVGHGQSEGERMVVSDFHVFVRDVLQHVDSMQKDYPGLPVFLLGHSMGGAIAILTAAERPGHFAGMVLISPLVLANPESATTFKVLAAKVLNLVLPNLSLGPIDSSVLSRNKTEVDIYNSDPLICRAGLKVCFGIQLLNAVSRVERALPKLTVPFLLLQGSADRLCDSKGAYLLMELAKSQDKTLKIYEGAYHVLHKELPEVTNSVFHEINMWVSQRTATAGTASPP
Nature of the data set: Inhibition of human MAGL using native substrate by Rapidfire MS assay.

Data set [3] in a line: Free fraction in human plasma incubated for 5 hrs by equilibrium dialysis based LC-MS/MS analysis. It counts as ADME, cell-free. In short, it runs like this: (§1)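 Equilibrium dialysis across a 12–14 kDa cutoff membrane in a Teflon 96-well device. Pooled frozen plasma is adjusted to pH 7.4 and spiked at 1000 nM initial total, against Soerensen buffer pH 7.4. Incubation is 5 h at 37 °C, 5% CO2, with diazepam control in each well. %fu = 100 × buffer/matrix concentration after dialysis; recovery accepted at 80–120%.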
Background: In equilibrium dialysis only unbound substance equilibrates across the membrane.

Data set [4] in a line: Plasma protein binding in human assessed as fraction unbound by equilibrium dialysis based LC-MS/MS method. The class given is ADME, cell-free. In short, it runs like this:
as §1

A short description of data set [5]: Cmax in C57BL/6 mouse at 24 mg/kg, ip measured upto 7 hrs by LC-MS/MS analysis. As to conditions: in vivo.
Data set [6] can be described thus: Tmax in C57BL/6 mouse at 24 mg/kg, ip measured upto 7 hrs by LC-MS/MS analysis. Particulars: in vivo.
The nature of data set [7]: Cmax in C57BL/6 mouse at 5.1 mg/kg, po measured upto 7 hrs by LC-MS/MS analysis. Particulars: in vivo.
Data set [8] in a line: Tmax in C57BL/6 mouse at 5.1 mg/kg, po measured upto 7 hrs by LC-MS/MS analysis. As to conditions: in vivo.
Data set [9] in a line: AUClast in C57BL/6 mouse at 24 mg/kg, ip measured upto 7 hrs by LC-MS/MS analysis. As to conditions: in vivo.
Data set [10] can be described thus: AUClast in C57BL/6 mouse at 5.1 mg/kg, po measured upto 7 hrs by LC-MS/MS analysis. As to conditions: in vivo.
Data set [11] is described as follows: Half-life in C57BL/6 mouse at 24 mg/kg, ip measured upto 7 hrs by LC-MS/MS analysis. As to conditions: in vivo.
Data set [12] in a line: Clearance in C57BL/6 mouse at 1.3 mg/kg, iv measured upto 7 hrs by LC-MS/MS analysis. Particulars: in vivo.
Data set [13] in a line: Half-life in C57BL/6 mouse at 1.3 mg/kg, iv measured upto 7 hrs by LC-MS/MS analysis. As to conditions: in vivo.
Data set [14] in a line: Oral bioavailability in C57BL/6 mouse at 5.1 mg/kg measured upto 7 hrs by LC-MS/MS analysis. As to conditions: in vivo.
Data set [15] in a line: Volume of distribution at steady state in C57BL/6 mouse at 1.3 mg/kg, iv measured upto 7 hrs by LC-MS/MS analysis. Particulars: in vivo, read-out: Vdss.
Data set [16] can be described thus: Ratio of drug concentration in C57BL/6 mouse CSF to plasma at 24 mg/kg, ip measured upto 7 hrs by LC-MS/MS analysis.
The nature of data set [17]: Ratio of drug concentration in C57BL/6 mouse brain to plasma at 24 mg/kg, ip measured upto 7 hrs by LC-MS/MS analysis.
A short description of data set [18]: Unbound brain to plasma partition coefficient of compound in C57BL/6 mouse at 24 mg/kg, ip measured upto 7 hrs by LC-MS/MS analysis. Particulars: read-out: K(p,uu,brain).

≈ marks a conversion by molar mass, not a printed value.

One may read the logD as the decadic logarithm of the distribution of all forms, ionised or not, between an organic phase and buffer at a given pH. Read a low logD as a more hydrophilic compound. What is called solubility is how much of the substance goes into solution per volume. For `O=C1CO[C@@H]2CCN(C(=O)N3CCC(Cc4ccc(C(F)(F)F)cc4)CC3)C[C@@H]2N1`, the logD at 1.5 h in data set [1] was found to be 3.3. Further, the solubility in data set [2] turned out to be 114 µg/mL (≈ 268 µM). Further, the IC50 at Monoglyceride lipase (read-out: IC50) turned out to be 2.2 µM.

In data set [1], `O=C1CO[C@H]2CCN(C(=O)N3CCC(Cc4ccc(C(F)(F)F)cc4)CC3)C[C@@H]2N1` (racemic) came in with a logD at 1.5 h of 3.2. The solubility in data set [2] worked out at 78 µg/mL (≈ 183 µM). In addition, the IC50 was 0.37 µM at Monoglyceride lipase (read-out: IC50) and 0.347 µM at Monoglyceride lipase (read-out: pIC50 (converted)).

One may read the fraction unbound as the share of the substance not bound to proteins or other matrix. Regarding `O=C1COc2ccc(C(=O)N3CCC(Cc4ccc(C(F)(F)F)cc4)CC3)cc2N1`, the pH-dependent lipophilicity (logD) at 1.5 h in data set [1] stood at 3.8. The solubility in data set [2] was found to be 4.1 µg/mL (≈ 9.8 µM). The same molecule had a fraction unbound at 5 h in data set [3] of 0.005. Further, the fraction unbound in data set [4] is 0.005. The IC50 on Monoglyceride lipase (read-out: IC50) was 0.032 µM; on Monoglyceride lipase (read-out: pIC50 (converted)), 0.0288 µM.

Broadly, the Cmax is the maximum level reached in the sampled fluid or tissue. For orientation: Tmax means the time at which the peak concentration occurs. Broadly, the AUC(0-t) is exposure summed from dosing to a finite time, without extrapolation to infinity. By half-life is commonly meant the time needed for the level to fall by half in the phase considered. Low values mean fast loss, high ones slow loss. One may read the clearance as a measure of how efficiently the substance is removed, as volume per time. Lower therefore signals inefficient removal. The term Kp denotes tissue or fluid exposure divided by exposure in the circulation. Consider `O=C1CO[C@H]2CCN(C(=O)N3CCC(Cc4ccc(C(F)(F)F)cc4)CC3)C[C@H]2N1` (racemic), for which the logD at 1.5 h in data set [1] stood at 3.2. Besides, the solubility in [2] came to 225 µg/mL (≈ 529 µM). The IC50 at Monoglyceride lipase (read-out: IC50) stood at 0.065 µM. The highest concentration (Cmax) in data set [5] was 12.2 µg/mL; in [7] it was 0.896 µg/mL. For the same molecule, the time to peak (Tmax) in data set [6] was found to be 1.5 h; in data set [8], 2.7 h. For the same molecule, the AUC(0-t) at 7 h in data set [9] stood at 62.1 µg·h/mL; in [10] it was 4.56 µg·h/mL. Besides, the results for the half-life in [11] and in data set [13] were 2.9 h and 1.5 h, respectively. This molecule had a clearance in data set [12] of 1.38 L/h/kg. The bioavailability in data set [14] was 127%. Moreover, the Vd in data set [15] was found to be 3 L/kg. Also, the Kp at 7 h in [16] was 0.016; in data set [17] it was 1.7. In addition, the Kp uu at 7 h in [18] was found to be 0.35.

The molecule `O=C1COc2ccc(C(=O)N3CCC(Cc4ccc(F)cc4)CC3)cc2N1` yielded a log distribution coefficient (logD) at 1.5 h in data set [1] of 3.3. The solubility in data set [2] was 0.8 µg/mL (≈ 2.17 µM). For the same molecule, the IC50 on Monoglyceride lipase (read-out: IC50) is 0.062 µM; on Monoglyceride lipase (read-out: pIC50 (converted)), 0.0575 µM.

Take `O=C1CSc2ccc(C(=O)N3CCC(Cc4ccc(C(F)(F)F)cc4)CC3)cc2N1`: the logD at 1.5 h in data set [1] was determined as 3.7. For the same molecule, in data set [2], the solubility stood at 6.9 µg/mL (≈ 15.9 µM). The IC50 on Monoglyceride lipase (read-out: IC50) is 2.5 µM; on Monoglyceride lipase (read-out: pIC50 (converted)) it was 2.4 µM.

In data set [1], `O=C1C[C@H]2CCN(C(=O)N3CCC(Cc4ccc(C(F)(F)F)cc4)CC3)C[C@H]2N1` displayed a log distribution coefficient (logD) at 1.5 h of 3.2. Besides, the solubility in data set [2] worked out at 377 µg/mL (≈ 921 µM). Besides, the IC50 on Monoglyceride lipase (read-out: IC50) stood at 0.569 µM.

For the molecule `O=C1COc2ccc(C(=O)N3CCC(c4c[nH]c5ccccc45)CC3)cc2N1`, in [1], the log distribution coefficient (logD) at 1.5 h was 2.9. The solubility in data set [2] amounted to 37 µg/mL (≈ 98.6 µM). On Monoglyceride lipase (read-out: IC50), the IC50 is 0.037 µM.

The molecule `O=C1COc2ccc(C(=O)N3CCC(C(c4ccc(F)cc4)c4ccc(F)cc4)CC3)cc2N1` gave a logD at 1.5 h in [1] of 3.8. Moreover, in data set [2], the solubility was less than 0.1 µg/mL. The IC50 at Monoglyceride lipase (read-out: IC50) was 0.001 µM.

The molecule `O=C1COc2ccc(C(=O)N3CCC(Cc4cccc(F)c4)CC3)cc2N1` returned a logD at 1.5 h in data set [1] of 3.6. For the same molecule, in data set [2], the solubility was determined as 36 µg/mL (≈ 97.7 µM). For the same molecule, the values for the IC50 on Monoglyceride lipase (read-out: IC50) and at Monoglyceride lipase (read-out: pIC50 (converted)) were 0.051 µM and 0.049 µM, respectively.

As to `O=C1COc2ccc(C(=O)N3CCC(c4c[nH]c5cc(Cl)ccc45)CC3)cc2N1`, in [1], the logD at 1.5 h is 3.8. Besides, the solubility in data set [2] was determined as 0.3 µg/mL (≈ 0.732 µM). The IC50 on Monoglyceride lipase (read-out: IC50) came to 0.021 µM.

In the case of `O=C(c1ccc2cn[nH]c2c1)N1CCC(Cc2ccc(C(F)(F)F)cc2)CC1`, the log distribution coefficient (logD) at 1.5 h in data set [1] came out at 3.8. Further, the solubility in data set [2] stood at 2.9 µg/mL (≈ 7.49 µM). Besides, the IC50 on Monoglyceride lipase (read-out: IC50) was 0.965 µM; on Monoglyceride lipase (read-out: pIC50 (converted)) it was 0.912 µM.

`O=C1COc2ccc(C(=O)N3CCC(c4c[nH]c5ccc(Cl)cc45)CC3)cc2N1` showed a logD at 1.5 h in data set [1] of 3.6. Besides, in [2], the solubility came to 2 µg/mL (≈ 4.88 µM). Also, the IC50 at Monoglyceride lipase (read-out: IC50) was 0.003 µM.

`O=C1COc2ccc(C(=O)N3CCC(Cc4cccc(C(F)(F)F)c4)CC3)cc2N1` yielded a logD at 1.5 h in [1] of 3.9. In data set [2], the solubility is 15 µg/mL (≈ 35.8 µM). The values for the IC50 at Monoglyceride lipase (read-out: IC50) and on Monoglyceride lipase (read-out: pIC50 (converted)) were 0.046 µM and 0.0447 µM, respectively.

Turning to `O=C1COc2ccc(C(=O)N3CCC(Cc4ccccc4)CC3)cc2N1`, the logD at 1.5 h in [1] amounted to 3.2. Also, the solubility in data set [2] was 1.1 µg/mL (≈ 3.14 µM). For the same molecule, the IC50 on Monoglyceride lipase (read-out: IC50) is 0.075 µM.

Take `O=C1COc2ccc(C(=O)N3CCC(C(c4ccccc4)c4ccccc4)CC3)cc2N1`: in [1], the logD at 1.5 h turned out to be 3.8. Moreover, in data set [2], the solubility is less than 0.1 µg/mL. For the same molecule, the IC50 at Monoglyceride lipase (read-out: IC50) was 0.001 µM; at Monoglyceride lipase (read-out: pIC50 (converted)), 0.000437 µM.
